Screening data: PubChem, several laboratories
The list is not random: actives were taken first. Their share in the collection is about 1.8%.
GRK2 inh: human GRK2 inhibition via aptamer displacement. P25098. bead flow cytometry, FAM-aptamer displacement from GRK2. inhibition of aptamer binding, % at 10 µM. 330,000 compounds, 0.59% hits;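 active = inhibition of aptamer binding above 40%, roughly 3 SD of noise, on plates passing a quality check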;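 also: median bead fluorescence of bound FAM aptamer so fluorescent compounds give negative values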
DDE Tn7 FP inh: disrupts Tn7 cyclic peptide binding to fibrin D-Dimer-E complex; 370,000 compounds, 0.13% hits; inhibition, % at 8.3 µM; FP displacement of FITC-Tn7 peptide from fibrin DD(E); 0% = median of compound wells per plate; AID 720508;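 active = inhibition above the mean of compounds falling within the control limits plus 3 SD of them, cut at about 14% in these data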;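 also: 0% = plate median of compound wells and 100% = 10 µM Aha-Tn7 peptide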
Target sequence (P02675 whole entry, looked up): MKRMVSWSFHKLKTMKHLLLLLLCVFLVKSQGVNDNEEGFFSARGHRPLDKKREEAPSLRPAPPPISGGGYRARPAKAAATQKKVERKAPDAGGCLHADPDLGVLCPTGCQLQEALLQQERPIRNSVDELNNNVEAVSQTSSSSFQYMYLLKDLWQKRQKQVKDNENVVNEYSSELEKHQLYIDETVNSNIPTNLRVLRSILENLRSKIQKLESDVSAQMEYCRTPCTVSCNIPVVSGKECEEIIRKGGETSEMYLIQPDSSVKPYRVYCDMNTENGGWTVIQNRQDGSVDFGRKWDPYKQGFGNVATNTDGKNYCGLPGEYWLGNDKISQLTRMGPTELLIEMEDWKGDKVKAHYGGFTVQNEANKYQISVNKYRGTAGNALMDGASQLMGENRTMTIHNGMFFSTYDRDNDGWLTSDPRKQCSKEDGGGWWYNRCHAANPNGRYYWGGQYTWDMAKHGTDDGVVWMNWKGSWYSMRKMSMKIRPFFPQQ
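Assay system: Human clot-derived fibrin DD(E) complex | Buffer or medium: Tris/NaCl/CaCl2 buffer, pH 7.8 | Repeats: One replicate per compound | Benchmarks: Aha-Tn7 high control | Measure: % inhibition scaled between sample-field median and high-control FP | Schedule: 10 min plus 3 h, room temperature | Signal: Fluorescence polarization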
CAL PDZ FP-1: inhibitors of human CAL PDZ peptide binding. Q9HD26. 300,000 compounds, 0.92% hits. AID 602252. purified CAL PDZ, TMR-peptide fluorescence polarization, 1 h. inhibition, % at 24.9 µM;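 active = mean inhibition of at least 30% with at least half of replicates also reaching 30%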;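 also: 0% = DMSO neutral control and 100% = excess unlabeled competitor peptide PRC23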
DDE Tn6 FP inh: disrupts Tn6 cyclic peptide binding to fibrin D-Dimer-E complex; inhibition, % at 8.3 µM; Fibrin DD(E) TRITC-Tn6 fluorescence polarization displacement; 370,000 compounds, 0.21% hits;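 active = inhibition above a per-campaign cutoff: mean of compounds within control limits plus 3 SD, cut at about 15% in these data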;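 also: 0% = median of all compound wells on the plate and 100% = blocking peptide control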
ARNT-TACC3 inh: disrupts binding between human ARNT and TACC3. Q9Y6A5. AlphaScreen His-ARNT PAS-B/GST-TACC3 binding, luminescence; TACC3 fragment carries E629A point mutation. inhibition, % at 9.99 µM. 390,000 compounds, 0.66% hits. AID 623870;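 active = mean inhibition of replicates at least 50% and at least half of replicates each reaching 50%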;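 also: 0% = complete ARNT plus TACC3 wells and 100% = ARNT alone without TACC3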
CAL PDZ FP-2: inhibitors of human CAL PDZ peptide binding; Q9HD26; purified CAL PDZ, TMR-peptide fluorescence polarization, 1 h; inhibition, % at 20 µM; 330,000 compounds, 0.02% hits;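 active = highest replicate inhibition of at least 40%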;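 also: plate controls were DMSO neutral control wells for no effect and unlabeled competitor peptide control wells for full effect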
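System: tagged CAL PDZ domain. Schedule: 1 h room-temperature incubation prior to read. Signal: fluorescence polarization (mP). Measure: percent inhibition from loss of millipolarization.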
DDE Tn6 FP ctr: counter-screen for inhibitors of Tn6 peptide binding to fibrin DD(E); TRITC-Tn6 fluorescence polarization displacement; 0% = median of compound wells, not DMSO; 680 compounds, 2% hits; inhibition, % at 8.3 µM; shares compounds with DDE Tn6 FP inh;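 active = inhibition above the mean of test compounds lying between the control limits plus 3 SD of those, cut at about 14% in these data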;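 also: 0% = median of compound wells and 100% = wells with Aha-Tn7 blocking peptide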
DDE Tn6 confirm: DD(E)-Tn6 binding inhibition, FP confirmation | FP displacement of TRITC-Tn6 peptide from DD(E); 0% = per-plate median of test wells | shares compounds with DDE Tn6 FP inh | inhibition, % at 8.3 µM | AID 720631 | 680 compounds, 10% hits;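 active = inhibition above the mean of compounds lying within the control limits plus 3 SD, cut at about 16% in these data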;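 also: 100% = high control wells holding a competing inhibitor peptide at 10 µM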
The depositor's hits bear a star; / = no result shown; ! = a repeat was not active.

SMILES | GRK2 inh | DDE Tn7 FP inh | CAL PDZ FP-1 | DDE Tn6 FP inh | ARNT-TACC3 inh | CAL PDZ FP-2 | DDE Tn6 FP ctr | DDE Tn6 confirm
Cc1onc(-c2ccccc2)c1C(=O)NC(=S)NNC(=O)c1ccc(O)cc1 | 0 | 4 | 0 | -6 | 21 | 0 | / | /
CN(c1ccccc1)S(=O)(=O)c1ccc(Cl)c(C(=O)Nc2ccc(-c3nc4ccccc4[nH]3)cc2)c1 | 1 | 11 | 0 | 39* | 0 | -1 | -1 | 21*
O=S(=O)(N[C@@H]1CC[C@@H](CCn2cc(-c3ccccc3F)nn2)O[C@@H]1CO)c1ccc(Cl)cc1 | / | / | / | / | 8 | / | / | /
CCN1C=C(Cc2ccc(F)cc2)C2=C(C1)C(c1ccc(F)cc1)C(C#N)=C(N)O2 (stereo not drawn) | 3 | 8 | -2 | 18* | 43 | 0 | 9 | 9
Cc1cc2cc(CNC(=O)c3ccc(S(=O)(=O)N(C)C)cc3)ccc2n1C | 31 | -2 | 0 | 65* | -19 | 0 | 5 | 14
O=C(CSc1nc2ccccc2[nH]1)Nc1nc(-c2ccc(Br)cc2)cs1 | 0 | -1 | -3 | 41* | 0 | -2 | 2 | -5
CCC(=O)N1[C@@H](CO)[C@@H]2c3ccccc3N(C(=O)c3ccncc3)C[C@@H]21 | / | / | / | / | -9 | / | / | /
O=C(c1coc(=O)c(Br)c1)N1CCOCC1 | / | 3 | -3 | 18* | -3 | -1 | -2 | -4
Cc1nc2ncccn2c1-c1csc(Nc2ccc(N(C)C)cc2)n1 | / | 3 | 5 | 5 | 18 | 0 | / | /
C[C@H](CO)N1C[C@H](C)[C@H](CN(C)C(=O)CN(C)C)Oc2cc(-c3ccncc3)ccc2S1(=O)=O | / | / | / | / | 3 | / | / | /
CCCCCn1c(=O)[nH]c2cc(C(=O)NCCCN3CCC(C)CC3)ccc2c1=O | 0 | 11 | -3 | 18* | -4 | -5 | -2 | -8
Cc1ccc(S(=O)(=O)NCCC(=O)OCc2ccc([N+](=O)[O-])cc2)cc1C | 2 | -2 | -2 | 18* | 0 | -2 | 5 | 5
COc1ccc(Cl)c(Cn2c(NCCCO)nc3c2c(=O)n(C)c(=O)n3C)c1 | 1 | 2 | -6 | 17* | -3 | -2 | -4 | -4
Cc1cccc(/C=N/n2c(-c3ccccn3)n[nH]c2=S)c1 | 5 | / | / | / | / | / | / | /
C[C@H]1CN([C@@H](C)CO)C(=O)CCCn2nncc2CO[C@@H]1CN(C)C(=O)C1CCCCC1 | / | / | / | / | -6 | / | / | /
Cc1ccc(S(=O)(=O)N(C)C[C@H]2Oc3c(NC(=O)NC4CCCCC4)cccc3C(=O)N([C@@H](C)CO)C[C@H]2C)cc1 | / | / | / | / | 0 | / | / | /
CC(C)C(=O)Nc1ccc2c(c1)C(=O)N(C)[C@H]1CC[C@@H](CC(=O)NCc3ccccc3F)O[C@H]1CO2 | / | / | / | / | -11 | / | / | /
Cc1cc2ccccc2n1CCNC(=O)Cc1ccccc1 | 35 | 11 | / | 26* | 10 | 0 | -6 | -4
O=C1c2cccc3c([N+](=O)[O-])ccc(c23)C(=O)N1c1ccccn1 | 2 | -10 | / | -1 | -2 | 1 | / | /
CCC(CNc1cc(OC)cc2cccnc12)NC1CCCCC1 (stereo not drawn) | 0 | 10 | 2 | 33* | / | 1 | -1 | 6
Cc1cc(C)c(S(=O)(=O)NCCn2c(C)cc3ccccc32)c(C)c1 | 1 | -8 | -3 | 56* | -3 | -1 | -4 | 23*
C[C@H](CO)N1C[C@H](C)[C@@H](CN(C)Cc2ccccc2)OCCCC[C@H](C)Oc2ccc(NS(=O)(=O)c3ccc(F)cc3)cc2C1=O | / | / | / | / | -1 | / | / | /
NS(=O)(=O)c1ccc(NC(=O)CSc2nc3ccccc3c(=O)n2-c2ccc(Br)cc2)cc1 | / | -3 | / | 27* | / | / | 1 | 8
Cc1ccccc1C(=O)N1CCC(C(=O)Nc2ccc(F)cc2)CC1 | 1 | 1 | 2 | 15* | 0 | -3 | 4 | -9
O=C(CSc1ccc(-c2nc3ccccc3[nH]2)cn1)Nc1ccc(S(=O)(=O)NC2CC2)cc1 | 0 | -4 | -14 | 182* | 0 | -8 | 9 | -12
SMILES | GRK2 inh | DDE Tn7 FP inh | CAL PDZ FP-1 | DDE Tn6 FP inh | ARNT-TACC3 inh | CAL PDZ FP-2 | DDE Tn6 FP ctr | DDE Tn6 confirm
Cc1ccc(NC(=O)CSc2nnc(C)c(=O)n2N)cc1 | 4 | -2 | 4 | -2 | 2 | -1 | / | /
Cc1ccc(-c2cc(C(=O)NN=Cc3cccc(Oc4ccccc4)c3)[nH]n2)cc1C | / | 1 | / | 19* | / | / | 4 | 0
CC(C)c1ccc(CNc2nnnn2C)cc1 | 0 | 4 | 0 | 19* | -6 | -1 | 0 | 0
CCCCN(C(=O)c1ccc(Cl)c(S(=O)(=O)N2CCOCC2)c1)c1c(N)n(CCC)c(=O)[nH]c1=O | 1 | 2 | -3 | 17* | 1 | -2 | 0 | 0
O=C(O)CCN(Cc1ccccc1)S(=O)(=O)c1ccc(Cl)cc1F | 0 | 4 | -1 | 16* | -3 | 0 | -1 | -4
CCOC(=O)[C@@H](C)N(C(=O)OC(C)(C)C)S(=O)(=O)N(Cc1ccccc1)[C@H](C(=O)OC)C(C)C | / | 1 | -1 | 1 | -13 | -2 | / | /
C/C(CC(=O)Nc1ccc2c(c1)OCCO2)=N\NC(=O)COc1ccc(C)cc1 | 0 | 9 | -1 | 0 | 0 | -1 | / | /
C[C@H]1CCCCO[C@@H](CN(C)C(=O)Nc2ccc3c(c2)OCO3)[C@@H](C)CN([C@@H](C)CO)C(=O)c2cc(NC(=O)Cc3ccccc3)ccc2O1 | / | / | / | / | -5 | / | / | /
CCOC(=O)c1cc([N+](=O)[O-])sc1NC(=O)CC | 0 | 5 | 1 | -5 | 1 | 0 | / | /
O=C(CN1C(=O)c2cccnc2Oc2ccc(Cl)cc21)N1CCCC1 | 4 | 3 | -2 | 16* | -2 | 0 | 1 | 0
C/C(CC(=O)Nc1ccc(Cl)cc1Cl)=N\NC(=O)C(=O)N1CCCC1 | 2 | 6 | -2 | 9 | -8 | -2 | / | /
CN(C)C(=O)c1ccc(-c2ccc([C@H]3[C@H](C#N)N(S(C)(=O)=O)[C@H]3CO)cc2)cc1 | / | / | / | / | 0 | / | / | /
CCC(c1nnnn1-c1ccc2c(c1)OCCO2)N1CCN(c2ncccc2C(F)(F)F)CC1 (stereo not drawn) | / | -6 | / | 15*! | / | / | 2 | -2
COc1ccc(OC)c(-n2c(SCC(N)=O)nnc2-c2c[nH]c3ccccc23)c1 | 0 | -3 | / | -2 | 0 | -1 | / | /
COC(=O)[C@]12CCCCC=C1N(Cc1cccc3ccccc13)C(=O)[C@H](CC(=O)NCc1ccc(C)o1)C2 | / | 2 | / | 8 | / | / | / | /
COCC#Cc1cnc2c(c1)C(=O)N([C@H](C)CO)C[C@@H](C)[C@@H](CN(C)C(=O)C1CC1)O2 | / | / | / | / | -5 | / | / | /
CNC[C@H]1Oc2ncc(C#CCC(C)C)cc2C(=O)N([C@H](C)CO)C[C@H]1C | / | / | / | / | 0 | / | / | /
